# Experimental data taken from ChEMBL document CHEMBL1152839, “2-[2-Substituted-3-(3,4-dichlorobenzylamino)propylamino]-1H-quinolin-4-ones as Staphylococcus aureus methionyl-tRNA synthetase inhibitors” (Eur J Med Chem, 2009).
# Experiments:
# [1] = test system: Enterococcus faecalis; experiment: Antibacterial activity against Enterococcus faecalis ATCC 19433 after 16 hrs at 36 degC by microdilution method; format: functional; details: ATCC 19433, 16 h
# How it was run: (§1)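 Broth microdilution in Brain Heart Infusion broth, following NCCLS/CLSI. Test compounds were serially diluted 2-fold from stock. The MIC was the lowest concentration with no visible bacterial growth after incubation at 36 °C. Mupirocin and amoxicillin were tested the same way as references.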
# [2] = test system: Staphylococcus aureus; experiment: Antibacterial activity against methicillin-resistant Staphylococcus aureus KS2007-6 after 16 hrs at 36 degC by microdilution method; format: functional
# How it was run: (§2)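 Broth microdilution per CLSI in Mueller-Hinton broth for staphylococci. Stock solutions were diluted in a 2-fold serial series to final test concentrations. The MIC was read as the lowest concentration that prevented visible bacterial growth after incubation at 36 °C. Mupirocin and amoxicillin were run by the same method as references.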
# [3] = test system: Staphylococcus aureus; experiment: Antibacterial activity against Staphylococcus aureus ATCC 25923 after 16 hrs at 36 degC by microdilution method; format: functional; details: ATCC 25923, 16 h
# How it was run: (§3)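 Broth microdilution in Mueller-Hinton broth, following NCCLS/CLSI. Stock solutions were serially diluted 2-fold to the final test concentrations. The MIC was the lowest concentration that prevented visible growth after incubation at 36 °C. Mupirocin and amoxicillin were reference antibiotics run by the same method.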
# [4] = test system: Staphylococcus aureus; experiment: Antibacterial activity against Staphylococcus aureus SP-N2 after 16 hrs at 36 degC by microdilution method; format: functional; how it was run: as §2
# [5] = test system: Staphylococcus aureus; experiment: Antibacterial activity against Staphylococcus aureus GIORGIO after 16 hrs at 36 degC by microdilution method; format: functional; how it was run: as §3
# [6] = test system: Staphylococcus aureus; experiment: Antibacterial activity against Staphylococcus aureus ATCC 10537 after 16 hrs at 36 degC by microdilution method; format: functional; details: ATCC 10537, 16 h; how it was run: as §3
# [7] = Inhibition of Staphylococcus aureus methionyl-tRNA synthetase assessed as decrease in [35S]methionyl-tRNA generation
# [8] = test system: Staphylococcus epidermidis; experiment: Antibacterial activity against Staphylococcus epidermidis ATCC 12228 after 16 hrs at 36 degC by microdilution method; format: functional; details: ATCC 12228, 16 h; how it was run: as §3
# [9] = test system: Enterococcus faecalis; experiment: Antibacterial activity against Enterococcus faecalis ATCC 29212 after 16 hrs at 36 degC by microdilution method; format: functional; details: ATCC 29212, 16 h; how it was run: as §1
# [10] = test system: Staphylococcus aureus; experiment: Antibacterial activity against Staphylococcus aureus Smith after 16 hrs at 36 degC by microdilution method; format: functional; how it was run: as §3
# [11] = test system: Staphylococcus aureus; experiment: Antibacterial activity against Staphylococcus aureus ATCC 6538P after 16 hrs at 36 degC by microdilution method; format: functional; how it was run: as §3
# [12] = test system: Enterococcus faecium; experiment: Antibacterial activity against Enterococcus faecium ATCC 10541 after 16 hrs at 36 degC by microdilution method; format: functional; details: ATCC 10541, 16 h; how it was run: as §1
Structure (SMILES),MIC [1] [µg/mL],MIC [2] [µg/mL],MIC [3] [µg/mL],MIC [4] [µg/mL],MIC [5] [µg/mL],MIC [6] [µg/mL],IC50 [7] [µM],MIC [8] [µg/mL],MIC [9] [µg/mL],MIC [10] [µg/mL],MIC [11] [µg/mL],MIC [12] [µg/mL]
NC(CNCc1ccc(Cl)c(Cl)c1)CNc1cc(=O)c2ccccc2[nH]1 (centres undefined),64,64,64,64,64,64,0.137,32,64,64,64,16
CCOC(CNCc1ccc(Cl)c(Cl)c1)CNc1cc(=O)c2ccccc2[nH]1 (centres undefined),4,8,16,16,16,16,0.0303,8,4,16,8,1
CC(C)OC(CNCc1ccc(Cl)c(Cl)c1)CNc1cc(=O)c2ccccc2[nH]1 (centres undefined),4,8,16,16,32,16,0.091,16,4,16,16,2
O=C(OC(CNCc1ccc(Cl)c(Cl)c1)CNc1cc(=O)c2ccccc2[nH]1)c1ccccc1 (centres undefined),16,32,64,32,32,64,0.0694,16,16,32,32,8
O=c1cc(NCC(CO)CNCc2ccc(Cl)c(Cl)c2)[nH]c2ccccc12 (centres undefined),8,16,64,16,64,32,0.0119,16,8,32,16,2
COCC(CNCc1ccc(Cl)c(Cl)c1)CNc1cc(=O)c2ccccc2[nH]1 (centres undefined),0.5,4,16,8,16,8,0.015,4,0.5,8,4,0.125
C=CCOC(CNCc1ccc(Cl)c(Cl)c1)CNc1cc(=O)c2ccccc2[nH]1 (centres undefined),2,4,8,8,16,16,0.0294,4,2,8,8,1
CN(C)C(CNc1cc(=O)c2ccccc2[nH]1)CN(Cc1ccc(Cl)c(Cl)c1)Cc1ccc(Cl)c(Cl)c1 (centres undefined),> 64,–,> 64,> 64,> 64,> 64,0.131,> 64,> 64,> 64,> 64,> 64
CC(C)(C)OC(=O)NC(CNCc1ccc(Cl)c(Cl)c1)CNc1cc(=O)c2ccccc2[nH]1 (centres undefined),32,32,32,32,32,32,0.103,32,32,32,32,8
CN(C)C(CNCc1ccc(Cl)c(Cl)c1)CNc1cc(=O)c2ccccc2[nH]1 (centres undefined),16,64,> 64,64,> 64,64,0.0396,32,16,64,> 64,8
O=c1cc(NCC(CNCc2ccc(Cl)c(Cl)c2)OCc2ccccc2)[nH]c2ccccc12 (centres undefined),2,2,4,4,4,4,0.0247,2,2,4,4,0.5
O=c1cc(NCCCNCc2ccc(Cl)c(Cl)c2)[nH]c2ccccc12,2,8,16,8,32,16,0.0034,8,2,16,4,0.5
CC1(C)S[C@@H]2[C@H](NC(=O)[C@H](N)c3ccc(O)cc3)C(=O)N2[C@H]1C(=O)O [AMOXICILLIN],64,0.25,0.25,0.25,0.125,0.125,–,0.125,64,0.125,0.125,8
C/C(=C\C(=O)OCCCCCCCCC(=O)O)C[C@@H]1OC[C@H](C[C@@H]2O[C@H]2[C@@H](C)[C@H](C)O)[C@@H](O)[C@H]1O [MUPIROCIN],1,–,0.25,> 64,0.25,0.25,–,2,2,0.25,0.5,1
